15 compounds from PubChem BioAssay can be followed below.

Active and inactive are the calls of the source.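 The calls were made as follows, unless noted: active = viability at or under a set limit in both replicates, limit being median viability minus 3 SD (cut at about 48% in these data, passing the limit was not always enough); inconclusive = at or under the limit in just one replicate; inactive = at or above the limit in both replicates.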

A short description of test [1]: Her2 expression decrease, cell viability multiplex – SKBR3 breast tumor cells, AlphaScreen, ATP viability, primary screen (AID 461;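 active = Her2 level under about 52% in both replicate screens, with viability over 70% of control, limit read from the data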;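 as to Her2 level: lower value means less Her2 protein in the cells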;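 as to viability: percent of carrier control wells set as 100% viability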). Particulars: SKBR3 Her2 protein level, 18-24 h, measured here: SKBR3 viability, ATP luminescence, at 10 µM. (In general: Alpha assays give light when donor and acceptor beads are brought close together.)
Test [2] concerns the target Receptor tyrosine-protein kinase erbB-2 (Homo sapiens) (UniProt P04626). The description is as above. Particulars: 18-24 h, at 10 µM, stronger effect = lower value.
The nature of test [3]: reduced viability of SK-BR-3 breast cancer cells – cell-based, 24 h, human, pilot screen (AID 572;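 active = viability at or below 10% of carrier control in both of two separate runs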;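 also: compound exposure lasted between 18 and 24 h rather than exactly 24 h; 100% = carrier-treated control wells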). Particulars: SK-BR-3 viability, CellTiter-Glo luminescence, at 10 µM, stronger effect = lower value.
Test [4] in a line: HUVEC growth inhibition – cell-based, human, primary screen (AID 575;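 active = viability at or below 30% in both replicate assays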;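 also: 100% = median of untreated cell wells with 0.1% DMSO on each plate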). The settings on record: HUVEC proliferation, CellTiter-Glo luminescence, 72 h; at 10 µM; stronger effect = lower value. The essentials:
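Assay system: primary human umbilical vein endothelial cells / Buffer or medium: endothelial basal medium with 2% FBS plus growth supplements / Compound dosing: one dose, 10 µM final, 0.1% DMSO / Timing: 72 h treatment at 37 °C / Signal: CTG luminescence / Benchmarks: 32 DMSO-only cell-control wells (high), 32 MePR drug-control wells (low) per plate / Plate: collagen-coated 384-well format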

Test [5] in a line: H69AR cell proliferation blockers – human, duplicate replicates, primary screen (AID 580).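 Also: 100% = mean luminescence of untreated wells and 0% = no signal.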 The settings on record: H69AR lung tumor cells viability, ATP luminescence, 72 h; at 10 µM; stronger effect = lower value.
A short description of test [6]: MRP1 drug-resistance reversers in H69AR cells – cell-based, doxorubicin co-treatment, pilot screen (AID 601;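 active = viability loss from added drug above about 55%, and viability with drug at most 40%, in both replicates, limit read from the data, passing the limit was not always enough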). Particulars: CellTiter-Glo, 72 h, at 10 µM; for differential viability (reversal): stronger effect = higher value. In general terms: Cellular ATP, detected with luciferase, serves as a proxy for viable cell number.
The nature of test [7]: yeast transport mutant growth inhibition pilot in 384-well plates, post-Golgi transport modulator project (AID 636; in the data active = inhibition above about 31%). The settings on record: absorbance 615 nm, about 18 h, stronger effect = higher value.
A short description of test [8]: growth suppression of yeast trafficking mutant, preliminary HTS, modulators of trafficking downstream of Golgi apparatus project, 1536-format plate, OD 615 nm (AID 637; in the data active = inhibition above about 30%). Particulars: yeast transport mutant growth, absorbance 615 nm, 18 h; stronger effect = higher value.
The mark [9] stands for this setting: H69AR cells + 2 uM doxorubicin, measured here: viability with 2 uM doxorubicin, stronger effect = lower value.
Setting [10] is: H69AR cells, compound alone cytotoxicity.

Chain of Receptor tyrosine-protein kinase erbB-2 (Homo sapiens) (P04626 whole entry, looked up): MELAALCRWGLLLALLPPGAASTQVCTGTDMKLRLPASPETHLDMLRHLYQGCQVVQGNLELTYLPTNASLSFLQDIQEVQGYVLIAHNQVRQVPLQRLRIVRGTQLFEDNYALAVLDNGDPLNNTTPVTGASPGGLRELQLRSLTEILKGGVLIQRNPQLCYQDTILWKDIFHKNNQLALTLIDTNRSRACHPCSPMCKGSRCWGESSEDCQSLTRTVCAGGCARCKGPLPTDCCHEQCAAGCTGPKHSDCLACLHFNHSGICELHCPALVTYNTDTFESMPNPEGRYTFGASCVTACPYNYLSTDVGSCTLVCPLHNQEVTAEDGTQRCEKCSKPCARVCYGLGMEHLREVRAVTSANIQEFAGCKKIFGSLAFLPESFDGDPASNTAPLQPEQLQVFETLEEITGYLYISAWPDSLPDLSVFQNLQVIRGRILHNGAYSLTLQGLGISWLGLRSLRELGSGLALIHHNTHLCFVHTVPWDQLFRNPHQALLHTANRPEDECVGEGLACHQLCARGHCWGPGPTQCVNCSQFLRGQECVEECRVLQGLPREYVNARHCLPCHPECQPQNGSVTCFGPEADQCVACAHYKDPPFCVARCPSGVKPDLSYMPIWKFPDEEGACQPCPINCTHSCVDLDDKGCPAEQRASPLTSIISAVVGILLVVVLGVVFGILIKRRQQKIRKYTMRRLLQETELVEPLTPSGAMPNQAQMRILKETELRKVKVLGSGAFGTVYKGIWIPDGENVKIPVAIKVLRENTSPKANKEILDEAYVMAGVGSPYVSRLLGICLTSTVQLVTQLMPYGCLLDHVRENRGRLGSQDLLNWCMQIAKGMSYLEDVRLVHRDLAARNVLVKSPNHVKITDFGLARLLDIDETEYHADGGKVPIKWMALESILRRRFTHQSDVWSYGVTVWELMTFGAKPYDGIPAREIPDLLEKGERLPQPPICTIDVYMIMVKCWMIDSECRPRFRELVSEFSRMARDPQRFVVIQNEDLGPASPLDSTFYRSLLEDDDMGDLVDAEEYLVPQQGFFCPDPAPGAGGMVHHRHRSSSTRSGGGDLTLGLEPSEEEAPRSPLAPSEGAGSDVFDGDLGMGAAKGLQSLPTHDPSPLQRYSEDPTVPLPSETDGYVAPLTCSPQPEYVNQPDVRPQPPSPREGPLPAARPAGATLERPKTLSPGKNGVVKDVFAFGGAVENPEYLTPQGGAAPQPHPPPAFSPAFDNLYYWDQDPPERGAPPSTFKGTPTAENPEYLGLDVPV

For `CCOC(=O)c1ccc2nc(NC(NC(C)=O)(C(=O)OC)C(F)(F)F)sc2c1` (stereo not given), the viability was 98.5% in test [1]; 98.5% (inactive) in test [3]; 82.8% (inactive) in test [4]; 98.6% (inactive) in test [5]; 83.6% in test [6] (setting [9]); 98.6% in test [6] (setting [10]). The Her2 level in test [2] is 88.5% (inactive). The differential viability (reversal) in test [6] (H69AR cells + 2 uM doxorubicin) was 15% (inactive). Further, the inhibition is -3.03% (inactive) in test [7] and -1.82% (inactive) in test [8].
For the compound `COc1ccc(S(=O)(=O)Nc2ccc(S(=O)(=O)N3CCCCC3)cc2)cc1OC`, the viability in test [1] is 92%; in test [3], 92% (inactive); in test [4], 95.8% (inactive); in test [5] it was 91.3% (inactive); in test [6] (setting [9]), 94.9%; in test [6] (setting [10]), 91.3%. The Her2 level in test [2] is 100% (inactive). For the same compound, the differential viability (reversal) in test [6] (H69AR cells + 2 uM doxorubicin) is -3.68% (inactive). The inhibition in test [7] was 0.13% (inactive); in test [8], -2% (inactive).
Turning to `C=CCN1C(=O)C2(c3ccccc31)C1CCCC=C1C(C#N)=C(N)C2(C#N)C#N` (stereo not given), the viability is 81% in test [1]; 81% (inactive) in test [3]; 62.7% (inactive) in test [4]; 76.4% (inactive) in test [5]; 90.3% in test [6] (setting [9]); 76.4% in test [6] (setting [10]). Further, the Her2 level in test [2] was 82% (inactive). Further, the differential viability (reversal) in test [6] (H69AR cells + 2 uM doxorubicin) was -13.9% (inactive). Moreover, the inhibition in test [7] is 2.53% (inactive); in test [8], 26.8% (inactive).
For the compound `Nn1c(SCC(=O)Nc2ccc(Oc3ccccc3)cc2)nnc1C1CC1`, the viability in test [1] is 98.5%; in test [3], 98.5% (inactive); in test [4], 69.1% (inactive); in test [5], 75.7% (inactive); in test [6] (setting [9]), 85.4%; in test [6] (setting [10]), 75.7%. In addition, in test [2], the Her2 level is 100% (inactive). Moreover, the differential viability (reversal) in test [6] (H69AR cells + 2 uM doxorubicin) is -9.75% (inactive). For the same compound, the inhibition is -5.6% (inactive) in test [7] and -12.1% (inactive) in test [8].
Turning to `Cc1nnc(SCC(=O)N(C(C)C)C(C)C)nc1C`, the viability in test [1] was 75.5%; in test [3], 75.5% (inactive); in test [4] it was 95% (inactive); in test [5] it was 103% (inactive); in test [6] (setting [9]), 93.2%; in test [6] (setting [10]), 103%. The Her2 level in test [2] was 88.5% (inactive). Further, the differential viability (reversal) in test [6] (H69AR cells + 2 uM doxorubicin) is 10.3% (inactive). Also, the inhibition in test [7] is -5.6% (inactive); in test [8] it was -1.31% (inactive).
For the compound `CN(C)C(=O)CN(c1ccc(F)c(Cl)c1)S(C)(=O)=O`, the viability in test [1] was 101%; in test [3], 101% (inactive); in test [4] it was 92.7% (inactive); in test [5] it was 90.8% (inactive); in test [6] (setting [9]), 101%; in test [6] (setting [10]), 90.8%. Moreover, the Her2 level in test [2] was 111% (inactive). For the same compound, the differential viability (reversal) in test [6] (H69AR cells + 2 uM doxorubicin) is -10.3% (inactive). Besides, the results for the inhibition in test [7] and in test [8] were -2.11% (inactive) and -7.05% (inactive), respectively.
In the case of `Cc1cccc(N2CCN(Cc3c(C)n(C)n(-c4ccccc4)c3=O)CC2)c1C`, the viability in test [1] was 83.5%; in test [3] it was 83.5% (inactive); in test [4] it was 78.1% (inactive); in test [5] it was 83.9% (inactive); in test [6] (setting [9]), 83.8%; in test [6] (setting [10]), 83.9%. Besides, the Her2 level in test [2] is 88.5% (inactive). In addition, in test [6] (H69AR cells + 2 uM doxorubicin), the differential viability (reversal) is 0.085% (inactive). The inhibition in test [7] is -2.47% (inactive); in test [8] it was -1.31% (inactive).
`CCCOc1nc(N)c(C#N)c(-c2ccccc2F)c1C#N`: the viability is 98.5% in test [1]; 98.5% (inactive) in test [3]; 82.6% (inactive) in test [4]; 89.7% (inactive) in test [5]; 60.7% in test [6] (setting [9]); 89.7% in test [6] (setting [10]). Further, in test [2], the Her2 level was 114% (inactive). In addition, in test [6] (H69AR cells + 2 uM doxorubicin), the differential viability (reversal) is 29% (inactive). For the same compound, the inhibition was -2.53% (inactive) in test [7] and -9.52% (inactive) in test [8].
With `CCOc1ccc2[nH]c(=O)c(C(c3nnnn3CC3CCCO3)N3CCc4ccccc4C3)cc2c1` (stereo not given), the viability in test [1] is 97%; in test [3], 97% (inactive); in test [4] it was 81.1% (inactive); in test [5], 85.8% (inactive); in test [6] (setting [9]), 49.2%; in test [6] (setting [10]), 85.8%. Besides, in test [2], the Her2 level is 82.5% (inactive). The differential viability (reversal) in test [6] (H69AR cells + 2 uM doxorubicin) was 36.5% (inactive). For the same compound, the results for the inhibition in test [7] and in test [8] were -4.93% (inactive) and 2.62% (inactive), respectively.
Regarding `O=C(O)CC1=C(O)C(=O)N(c2ccccc2)C1c1ccccc1` (stereo not given), the viability was 102% in test [1]; 102% (inactive) in test [3]; 96.9% (inactive) in test [4]; 102% (inactive) in test [5]; 94.1% in test [6] (setting [9]); 102% in test [6] (setting [10]). The Her2 level in test [2] is 107% (inactive). The differential viability (reversal) in test [6] (H69AR cells + 2 uM doxorubicin) was 7.7% (inactive). The inhibition in test [7] was -1.49% (inactive); in test [8] it was -0.49% (inactive).
Turning to `Nn1c(SCC(=O)Nc2ccc3c(c2)OCCO3)nnc1C(F)(F)F`, the viability was 88.5% in test [1]; 88.5% (inactive) in test [3]; 88.3% (inactive) in test [4]; 80.9% (inactive) in test [5]; 88.8% in test [6] (setting [9]); 80.9% in test [6] (setting [10]). Also, the Her2 level in test [2] was 78.5% (inactive). For the same compound, the differential viability (reversal) in test [6] (H69AR cells + 2 uM doxorubicin) is -7.85% (inactive). The inhibition in test [7] is -2.5% (inactive); in test [8] it was 1.27% (inactive).
With `CCOc1ccc(Nc2nc(Cc3nnc(SCC(N)=O)o3)cs2)cc1`, the viability is 106% in test [1]; 106% (inactive) in test [3]; 89.8% (inactive) in test [4]; 93.6% (inactive) in test [5]; 80.4% in test [6] (setting [9]); 93.6% in test [6] (setting [10]). The Her2 level in test [2] was 88% (inactive). Also, the differential viability (reversal) in test [6] (H69AR cells + 2 uM doxorubicin) was 13.2% (inactive). Further, the inhibition was -6.1% (inactive) in test [7] and -2.7% (inactive) in test [8].
Consider `CCOc1ccccc1N(CC(=O)NC1CCCC1)C(=O)CCCC(=O)Nc1ccccn1`, for which the viability in test [1] is 91%; in test [3], 91% (inactive); in test [4] it was 106% (inactive); in test [5] it was 112% (inactive); in test [6] (setting [9]), 96.3%; in test [6] (setting [10]), 112%. The Her2 level in test [2] was 93.5% (inactive). Besides, the differential viability (reversal) in test [6] (H69AR cells + 2 uM doxorubicin) is 15.3% (inactive). Moreover, the inhibition in test [7] is -2.16% (inactive); in test [8], 6.03% (inactive).
Take `CCOC(=O)C1CCCN(C/C(O)=C(\C#N)c2nc(-c3ccc(Cl)cc3)cs2)C1` (stereo not given): the viability in test [1] was 78.5%; in test [3], 78.5% (inactive); in test [4], 71.8% (inactive); in test [5], 84.1% (inactive); in test [6] (setting [9]) it was 92.1%; in test [6] (setting [10]) it was 84.1%. The Her2 level in test [2] is 101% (inactive). Moreover, the differential viability (reversal) in test [6] (H69AR cells + 2 uM doxorubicin) was -7.97% (inactive). Further, the inhibition in test [7] is -6.16% (inactive); in test [8], -3.17% (inactive).
Take `COc1ccccc1Nc1nc(N)nc(CN2CCN(c3ccccc3F)CC2)n1`: the viability in test [1] was 96%; in test [3], 96% (inactive); in test [4] it was 98.9% (inactive); in test [5] it was 81.3% (inactive); in test [6] (setting [9]) it was 90%; in test [6] (setting [10]), 81.3%. In addition, the Her2 level in test [2] is 120% (inactive). Besides, the differential viability (reversal) in test [6] (H69AR cells + 2 uM doxorubicin) was -8.69% (inactive). Moreover, the results for the inhibition in test [7] and in test [8] were 1.71% (inactive) and 11.5% (inactive), respectively.

In general, viability refers to a read-out of living cells in per cent, often relative to untreated cells. One may read the inhibition as the change of the read-out against control, counted positive when it falls.
